Reference: paper PMC8247405 (British Journal of Clinical Pharmacology, 2020)

Assays:
[1] = tested on: type‐2 diabetes patients; conditions: human, in vivo
[2] = tested on: type‐2 diabetes patients; conditions: human, in vivo; remark: listed apart in the source
[3] = tested on: Zucker diabetic fatty (ZDF) rats; experiment: Heart rate in ZDF rats; assay type: in vivo, rat; conditions: low, intermediate and high dose, 5 weeks
[4] = tested on: Zucker diabetic fatty (ZDF) rats; experiment: Renal function; assay type: in vivo, rat; conditions: 5 weeks
Outline: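 ZDF rats on control or test-compound chow (0.002, 0.007, 0.0245% w/w) for 5 weeks, with lean controls. Creatinine clearance = urinary creatinine × urine volume / plasma creatinine, in µL/min. Kruskal–Wallis with Wilcoxon post hoc tests versus ZDF control.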

[5] = tested on: Zucker diabetic fatty (ZDF) rats; experiment: Plasma fructosamine in ZDF rats; assay type: in vivo, rat; conditions: any dose, 5‐week treatment
Outline: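 ZDF rats were fed control chow or test-compound chow (0.002–0.0245% w/w) from 9 weeks of age; lean rats served as reference. K₂-EDTA blood was drawn from the caudal vein under isoflurane at baseline and after 5 weeks. It was centrifuged at 4°C, 10 min, 10 000 g, and plasma was stored at −80°C. Fructosamine was measured on a clinical chemistry analyser by a blinded experimenter.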

[6] = tested on: Zucker diabetic fatty (ZDF) rats; experiment: Peripheral blood lymphocyte count in ZDF rats; assay type: in vivo, rat; conditions: 5 weeks
Outline: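 Male ZDF Fa/Fa rats, randomised by body weight at 9 weeks to control chow or chow with test compound at 0.002, 0.007 or 0.0245% w/w for 5 weeks; lean Fa/+ rats on control chow served as reference. Caudal-vein K₂-EDTA blood was taken under 1.5–2% isoflurane at baseline and 5 weeks. Lymphocytes were counted in fresh blood. Analysis was blinded, with 1-way ANOVA and Dunnett's test versus ZDF control.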

[7] = tested on: type‐2 diabetes patients; design: species or system human; conditions: in vivo
[8] = tested on: type‐2 diabetes patients; conditions: human, in vivo; remark: listed apart in the source
[9] = cited from earlier work
[10] = Plasma pharmacokinetics of SAR247799 in diabetic rats, 5-week chow dosing; assay type: in vivo, Zucker diabetic fatty (ZDF) rats; conditions: ZDF rats; for C (plasma concentration), mean / C (plasma concentration), median: 5 weeks postdosing; for AUC 0–24, mean / AUC 0–24, median: AUC0–24 = C × 24
Outline: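 ZDF rats received test compound in chow at 0.002, 0.007 or 0.0245% w/w for 5 weeks. Plasma taken at 5 weeks was assayed by LC-MS/MS. AUC0–24 was computed as C × 24, taking the 5-week concentration as the average over the dosing interval.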

[11] = tested on: type‐2 diabetes patients; conditions: human, in vivo; remark: listed apart in the source
[12] = Plasma pharmacokinetics in type-2 diabetes patients; assay type: in vivo, human; conditions: for AUC 0–24, mean / AUC 0–24, median / Cmax, mean / Cmax, median / Tmax, mean / Tmax, median / Rac_AUC 0–24 (accumulation ratio), mean / Rac_AUC 0–24 (accumulation ratio), median / Rac_C max (accumulation ratio), mean / Rac_C max (accumulation ratio), median: n 15
Outline: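 Type-2 diabetes patients received 1 or 5 mg test compound orally once daily for 28 days (15 per dose cohort). Plasma was sampled at 4 and 12 h postdose on day 1, predose on days 2, 3 and 7, and 3 h postdose on days 14, 21 and 28. Samples were assayed by validated LC-MS/MS (LLOQ 5 ng/mL). Cmax, tmax, trapezoidal AUC0–24 and accumulation ratio were derived by a Bayesian population PK model built in healthy subjects.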

[13] = tested on: patients; conditions: in vivo; cited from earlier work
[14] = tested on: renal transplant recipients; conditions: in vivo, cited from earlier work
[15] = tested on: type‐2 diabetes patients; conditions: human, in vivo; cited from earlier work
[16] = 0.007% (w/w) in chow (intermediate)

Cc1cc(-c2nc3cnc(Oc4cccc(Cl)c4)nc3o2)cc(C)c1OCC(=O)O [SAR247799]
lymphocytes, mean reductions vs placebo [1]: < 8%
Patients with TEAE: Arthropod sting [2]: 0 n (%)
Patients with TEAE: Contusion [2]: 0 n (%)
Patients with TEAE: Diarrhoea [2]: 0 n (%)
Patients with TEAE: Dyspepsia [2]: 0 n (%)
Patients with TEAE: Headache [2]: 1 (6.7%) n (%)
Patients with TEAE: Injury, poisoning and procedural complications [2]: 0 n (%)
Patients with TEAE: Leading to treatment discontinuation [2]: 0 n (%)
Patients with TEAE: Nausea [2]: 1 (6.7%) n (%)
Patients with TEAE: Oropharyngeal pain [2]: 0 n (%)
Patients with TEAE: Otitis externa [2]: 0 n (%)
Patients with TEAE: Severe AE [2]: 0 n (%)
Patients with TEAE: Skin abrasion [2]: 0 n (%)
Patients with TEAE: Traumatic haematoma [2]: 0 n (%)
Patients with TEAE: Ventricular extrasystoles [2]: 0 n (%)
tolerability [2]: well tolerated
effect on heart rate [3]: None of the doses of SAR247799 altered heart rate
change in creatinine clearance ([4]; high dose): lesser (nonsignificant) increase
reduction in urinary protein:creatinine ratio ([4]; high dose): statistically significant
effect on urinary output ([4]; intermediate dose): significantly blunted the increase in urinary output
fractional excretion of electrolytes (Na+ and Cl−) ([4]; intermediate dose): levels similar to lean control rats
increase in creatinine clearance compared to vehicle‐treated ZDF rats ([4]; intermediate dose): 2.5 fold
reduction in urinary protein:creatinine ratio ([4]; intermediate dose): statistically significant
change in creatinine clearance ([4]; low dose): no increase
effect on urinary protein:creatinine ratio ([4]; low to high dose): dose‐dependent reduction
effect on urinary protein:creatinine ratio ([4]; lowest dose): partial effect
effect on plasma fructosamine [5]: did not alter fructosamine levels
decrease in peripheral blood lymphocytes ([6]; high dose 0.0245% (w/w) chow): 35%
effect on peripheral blood lymphocytes ([6]; intermediate dose 0.007% (w/w) chow): did not reduce lymphocytes
effect on peripheral blood lymphocytes ([6]; low dose 0.002% (w/w) chow): did not reduce lymphocytes
overall effect on FMD [7]: dose‐dependent improvement in FMD
heart rate increase [8]: no increase
heart rate, mean difference vs placebo (maximum decrease) [8]: −6.4 beats/min
mean heart rate increase [8]: 0–4 beats/min
elimination half‐life [9]: 32 h
C (plasma concentration), mean ([10]; 0.002% (w/w) in chow (low)): 0.0944 µg/mL
C (plasma concentration), median ([10]; 0.002% (w/w) in chow (low)): 0.0917 µg/mL
AUC 0–24, mean ([10]; 0.002% (w/w) in chow (low)): 2270 ng·h/mL
AUC 0–24, median ([10]; 0.002% (w/w) in chow (low)): 2200 ng·h/mL
C (plasma concentration), mean [10, 16]: 0.423 µg/mL
C (plasma concentration), median [10, 16]: 0.432 µg/mL
AUC 0–24, mean [10, 16]: 10200 ng·h/mL
AUC 0–24, median [10, 16]: 10400 ng·h/mL
C (plasma concentration), mean ([10]; 0.0245% (w/w) in chow (high)): 4.43 µg/mL
C (plasma concentration), median ([10]; 0.0245% (w/w) in chow (high)): 4.60 µg/mL
AUC 0–24, mean ([10]; 0.0245% (w/w) in chow (high)): 106000 ng·h/mL
AUC 0–24, median ([10]; 0.0245% (w/w) in chow (high)): 110000 ng·h/mL
increase in plasma concentration, high vs intermediate dose ([10]; for a 3.5‐fold increase in dose): 10.5 fold
steady state AUC0–24h ([10]; intermediate dose): 10.2 µg/mL
steady state AUC0–24h ([10]; low dose): 2.27 µg/mL
effect on blood pressure [11]: did not affect blood pressure
steady state AUC0–24h ([12]; 1‐mg/d human dose): 2.97 µg/mL
steady state AUC0–24h ([12]; 5‐mg/d human dose): 14.9 µg/mL
AUC 0–24, mean ([12]; day 1, 1 mg oral once daily): 1030 ng·h/mL
AUC 0–24, median ([12]; day 1, 1 mg oral once daily): 983 ng·h/mL
Cmax, mean ([12]; day 1, 1 mg oral once daily): 57.4 ng/mL
Cmax, median ([12]; day 1, 1 mg oral once daily): 53.8 ng/mL
Tmax, mean ([12]; day 1, 1 mg oral once daily): 2.68 h
Tmax, median ([12]; day 1, 1 mg oral once daily): 2.50 h
AUC 0–24, mean ([12]; day 1, 5 mg oral once daily): 5310 ng·h/mL
AUC 0–24, median ([12]; day 1, 5 mg oral once daily): 5310 ng·h/mL
Cmax, mean ([12]; day 1, 5 mg oral once daily): 310 ng/mL
Cmax, median ([12]; day 1, 5 mg oral once daily): 315 ng/mL
Tmax, mean ([12]; day 1, 5 mg oral once daily): 2.42 h
Tmax, median ([12]; day 1, 5 mg oral once daily): 2.50 h
accumulation ratio ([12]; day 1 to day 14, 1 and 5 mg/d): 2.5–2.9
AUC 0–24, mean ([12]; day 14, 1 mg oral once daily): 2970 ng·h/mL
AUC 0–24, median ([12]; day 14, 1 mg oral once daily): 2780 ng·h/mL
Cmax, mean ([12]; day 14, 1 mg oral once daily): 152 ng/mL
Cmax, median ([12]; day 14, 1 mg oral once daily): 147 ng/mL
Rac_AUC 0–24 (accumulation ratio), mean ([12]; day 14, 1 mg oral once daily): 2.86
Rac_AUC 0–24 (accumulation ratio), median ([12]; day 14, 1 mg oral once daily): 2.70
Rac_C max (accumulation ratio), mean ([12]; day 14, 1 mg oral once daily): 2.66
Rac_C max (accumulation ratio), median ([12]; day 14, 1 mg oral once daily): 2.50
Tmax, mean ([12]; day 14, 1 mg oral once daily): 2.24 h
Tmax, median ([12]; day 14, 1 mg oral once daily): 2.25 h
AUC 0–24, mean ([12]; day 14, 5 mg oral once daily): 14900 ng·h/mL
AUC 0–24, median ([12]; day 14, 5 mg oral once daily): 14800 ng·h/mL
Cmax, mean ([12]; day 14, 5 mg oral once daily): 779 ng/mL
Cmax, median ([12]; day 14, 5 mg oral once daily): 760 ng/mL
Rac_AUC 0–24 (accumulation ratio), mean ([12]; day 14, 5 mg oral once daily): 2.79
Rac_AUC 0–24 (accumulation ratio), median ([12]; day 14, 5 mg oral once daily): 2.73
Rac_C max (accumulation ratio), mean ([12]; day 14, 5 mg oral once daily): 2.54
Rac_C max (accumulation ratio), median ([12]; day 14, 5 mg oral once daily): 2.46
Tmax, mean ([12]; day 14, 5 mg oral once daily): 2.15 h
Tmax, median ([12]; day 14, 5 mg oral once daily): 2.25 h

CCC(CC)CC1(C(=O)Nc2ccccc2SC(=O)C(C)C)CCCCC1 [dalcetrapib]
effect on FMD and CV events [13]: neutral on both FMD and CV events

CCCCCCCCc1ccc(CCC(N)(CO)CO)cc1 [fingolimod]
effect on creatinine clearance ([14]; 2.5 mg): creatinine clearance impairment
lymphocyte reduction [14]: 70–80%

CCCc1nn(C)c2c(=O)[nH]c(-c3cc(S(=O)(=O)N4CCN(C)CC4)ccc3OCC)nc12 [sildenafil]
Patients with TEAE: Any class [2]: 5 (41.7%) n (%)
Patients with TEAE: Arthropod sting [2]: 0 n (%)
Patients with TEAE: Back pain [2]: 1 (8.3%) n (%)
Patients with TEAE: Cardiac disorders [2]: 1 (8.3%) n (%)
Patients with TEAE: Contusion [2]: 0 n (%)
Patients with TEAE: Cough [2]: 0 n (%)
Patients with TEAE: Diarrhoea [2]: 2 (16.7%) n (%)
Patients with TEAE: Dyspepsia [2]: 1 (8.3%) n (%)
Patients with TEAE: Epistaxis [2]: 0 n (%)
Patients with TEAE: Erythema [2]: 2 (16.7%) n (%)
Patients with TEAE: Gastroesophageal reflux disease [2]: 1 (8.3%) n (%)
Patients with TEAE: Gastrointestinal disorders [2]: 3 (25.0%) n (%)
Patients with TEAE: General disorders and administration site conditions [2]: 0 n (%)
Patients with TEAE: Headache [2]: 2 (16.7%) n (%)
Patients with TEAE: Infections and infestations [2]: 1 (8.3%) n (%)
Patients with TEAE: Injury, poisoning and procedural complications [2]: 0 n (%)
Patients with TEAE: Leading to treatment discontinuation [2]: 1 (8.3%) n (%)
Patients with TEAE: Musculoskeletal and connective tissue disorders [2]: 1 (8.3%) n (%)
Patients with TEAE: Musculoskeletal pain [2]: 0 n (%)
Patients with TEAE: Nasopharyngitis [2]: 1 (8.3%) n (%)
Patients with TEAE: Nausea [2]: 0 n (%)
Patients with TEAE: Neck pain [2]: 0 n (%)
Patients with TEAE: Nervous system disorders [2]: 2 (16.7%) n (%)
Patients with TEAE: Obstructive airways disorder [2]: 0 n (%)
Patients with TEAE: Oropharyngeal pain [2]: 1 (8.3%) n (%)
Patients with TEAE: Orthostatic intolerance [2]: 0 n (%)
Patients with TEAE: Otitis externa [2]: 0 n (%)
Patients with TEAE: Palpitations [2]: 0 n (%)
Patients with TEAE: Pruritus [2]: 0 n (%)
Patients with TEAE: Respiratory, thoracic and mediastinal disorders [2]: 1 (8.3%) n (%)
Patients with TEAE: Severe AE [2]: 0 n (%)
Patients with TEAE: Skin abrasion [2]: 0 n (%)
Patients with TEAE: Skin and subcutaneous tissue disorders [2]: 2 (16.7%) n (%)
Patients with TEAE: Traumatic haematoma [2]: 0 n (%)
Patients with TEAE: Ventricular extrasystoles [2]: 1 (8.3%) n (%)
Patients with TEAE: Vessel puncture site haematoma [2]: 0 n (%)
Patients with TEAE: Vomiting [2]: 0 n (%)
FMD increase from baseline compared to placebo [15]: ≥ 3%
FMD increases from baseline [15]: 5–6%
effect on FMD [15]: failed to improve FMD
FMD change versus placebo Mean estimate [95% CI] [7]: 0.88%
FMD with treatment [7]: about 5%
heart rate change [8]: no change
mean heart rate increase [8]: 3–6 beats/min
vasodilatory effect (blood pressure, BAD) [11]: no blood pressure‐lowering or BAD increase

CCOC(=O)N1c2ccc(C(F)(F)F)cc2[C@@H](N(Cc2cc(C(F)(F)F)cc(C(F)(F)F)c2)C(=O)OC)C[C@H]1CC [torcetrapib]
effect on FMD [13]: pharmacological decrease in FMD
